Data from BindingDB's records for doi:10.1021/jm00019a014 (University of Ghent, 1995).

What was measured:
[1] = biological target: glycosomal glyceraldehyde-3-phosphate dehydrogenase (GAPDH); test: Inhibition of glyceraldehyde-3-phosphate dehydrogenase in Trypanosoma brucei
In short: (§1)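 Enzyme sources: human erythrocyte GAPDH, glycosomal GAPDH from T. brucei, and glycosomal GAPDH from L. mexicana. IC50 is the inhibitor concentration at which 50% of enzyme activity remains. Poorly soluble compounds were not tested above their solubility limit, and the remaining activity at that level was recorded instead.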

[2] = biological target: glyceraldehyde-3-phosphate dehydrogenase (glycosomal GAPDH per title); test: TInhibition of glyceraldehyde-3-phosphate dehydrogenase in Leishmania mexicana; in short: as §1

With `Nc1ncnc2c1ncn2C1OC(CO)C(O)C1NCc1ccccc1` (stereo unspecified) [5-(6-Amino-purin-9-yl)-4-benzylamino-2-hydroxymethyl-tetrahydro-furan-3-ol] the IC50 [1] was > 10 mM and the IC50 [2] was > 10 mM.
In the case of `COc1cccc(C(=O)NC2C(O)C(CO)OC2n2cnc3c(N)nc(C)nc32)c1` (stereo unspecified) [N-[2-(6-Amino-2-methyl-purin-9-yl)-4-hydroxy-5-hydroxymethyl-tetrahydro-furan-3-yl]-3-methoxy-benzamide], the IC50 [1] is reported as > 10 mM and the IC50 [2] is reported as > 10 mM.
`CC(C)COC(=O)NC1C(O)C(CO)OC1n1cnc2c(N)ncnc21` (stereo unspecified) [[2-(6-Amino-purin-9-yl)-4-hydroxy-5-hydroxymethyl-tetrahydro-furan-3-yl]-carbamic acid isobutyl ester] was tested, and the IC50 [1] was > 10 mM and the IC50 [2] was > 10 mM.
